Measurements pooled from the literature.
Compare with care: the assays were run in different laboratories.
Cyp2e1: Cytochrome P450 2E1 (Cyp2e1, Rattus norvegicus, UniProt P05182)

| Structure (SMILES) | target or system | test | test system | conditions | quantity | result |
| --- | --- | --- | --- | --- | --- | --- |
| CCCCCn1cc(C(=O)Nc2cccc3ccccc23)c2ccccc21 | – | metabolic stability | Sprague-Dawley rat, liver microsomes | 1 µM, pH 7.4 | microsomal CLint | 310 µL/min/mg |
| CCN(CC)CCNC(=O)c1c(C)[nH]c(/C=C2\C(=O)Nc3ccc(F)cc32)c1C | Calu-3 | cell growth or viability, resazurin | – | – | CC50 | 45.7 µM |
| O=c1c(O[C@@H]2O[C@H](CO)[C@@H](O)[C@H](O)[C@H]2O)c(-c2ccc(O)cc2)oc2cc(O)cc(O)c12 | MCF7 | cell growth or viability, WST-1 | – | – | IC50 | 15.7 µM |
| OCCCCO | Cyp2e1 | enzyme activity, inhibitor | Fischer 344 rat, liver microsomes | 25 mM, 30 min | activity vs control | 17% |
| COc1ccnc(C(=O)N[C@H]2COC(=O)[C@H](Cc3ccccc3)[C@@H](OC(=O)C(C)C)[C@H](C)OC2=O)c1OCOC(=O)C(C)C | – | – | rat | topical | LD50 | > 5000 mg/kg |
| C=CC1CO1 (stereo not shown) | Cyp2e1 | enzyme activity, inhibitor | rat, liver microsomes | – | Ki | 24 µM |
| CCCCCn1nc(C(=O)Nc2cccc3ccccc23)c2ccccc21 | – | metabolic stability | Sprague-Dawley rat, liver microsomes | 1 µM, pH 7.4 | microsomal CLint | 430 µL/min/mg |
| CC(C)(C)NC(=O)N[C@H](C(=O)N1C[C@H]2[C@@H]([C@H]1C(=O)NC(CC1CCC1)C(=O)C(N)=O)C2(C)C)C(C)(C)C (stereo partly shown) | Calu-3 | cell growth or viability, MTT | – | 48 h | CC50 | > 250 µM |
| Cc1ncc2n1-c1ccc(Cl)cc1C(c1ccccc1F)=NC2 | – | metabolic stability | male rat, liver microsomes | 1 µM | microsomal CLint | > 250 µL/min/mg |
| NC(=O)c1c(NC(=O)c2cnn3c(C(F)(F)F)cc(-c4ccccc4)nc23)sc2c1CCCC2 | Calu-3 | cell growth or viability, MTT | – | 48 h | CC50 | > 125 µM |
| C=CC(=O)Nc1cccc(-c2snc3cc(-c4ccc(N)c(OC)c4)cnc23)c1 | Calu-3 | cell growth or viability, resazurin | – | – | CC50 | > 60 µM |
| N=c1c2c(-c3ccccc3)c(-c3ccccc3)n(Cc3ccccc3)c2ncn1[C@H]1CC[C@H](O)CC1 | – | – | female minipig, plasma | intravenous, 0.25 mg/kg, single dose | clearance | 0.6 mL/min/kg |
| O=C(O)C(F)(F)C(F)(F)C(F)(F)C(F)(F)C(F)(F)C(F)(F)C(F)(F)F | Solute carrier organic anion transporter family member 1B3 (SLCO1B3, Homo sapiens, UniProt Q9NPD5) | transporter uptake, substrate | CHO | 1 min, pH 7.4 | Km | 91.6 µM |
